In ChEMBL document CHEMBL1146312, “Synthesis of OSW saponin analogs with modified sugar residues and their antiproliferative activities” (Bioorg Med Chem Lett, 2007):

Assays:
Format in all cases: functional, cell-based
RKO = assay: Antiproliferative activity against human RKO cells
Procedure, shortened: (§1)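 Proliferation of human RKO colon carcinoma, Jurkat T-cell leukemia and HeLa cervical cancer cells was followed by [3H]-thymidine incorporation. IC50 values were taken from this read-out.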

HeLa = assay: Antiproliferative activity against human HeLa cells; procedure, shortened: as §1
Jurkat = assay: Antiproliferative activity against human Jurkat cells; procedure, shortened: as §1

IC50 (HeLa) [nM]	IC50 (Jurkat) [nM]	SMILES	IC50 (RKO) [nM]
1100		C=CCO[C@@H]1[C@@H](OC(C)=O)[C@H](O[C@H]2C[C@H]3[C@@H]4CC=C5C[C@@H](O)CC[C@]5(C)[C@H]4CC[C@]3(C)[C@@]2(O)[C@H](C)C(=O)OCCCCCCCCCCCC)OC[C@@H]1O	1700
1200	78	CCCCCCCCCCCCOC(=O)[C@@H](C)[C@@]1(O)[C@@H](O[C@@H]2OC[C@H](O)[C@H](O)[C@H]2OC(C)=O)C[C@H]2[C@@H]3CC=C4C[C@@H](O)CC[C@]4(C)[C@H]3CC[C@@]21C	
71	15	CCCCCCCCCCCCOC(=O)[C@@H](C)[C@@]1(O)[C@@H](O[C@@H]2OC[C@H](O)[C@H](O[C@@H]3OC[C@@H](O)[C@H](O)[C@H]3OC(=O)c3ccc(OC)cc3)[C@H]2OC(C)=O)C[C@H]2[C@@H]3CC=C4C[C@@H](O)CC[C@]4(C)[C@H]3CC[C@@]21C	0.7
